Assay results from PubChem BioAssay.
Calls of active or inactive are those of the source.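 How the source made its calls, unless noted: active means viability at or under a set limit in both replicates, limit being median viability minus 3 SD (cut at about 48% in these data, passing the limit was not always enough); inconclusive means at or under the limit in just one replicate; inactive means at or above the limit in both replicates.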

Experiments:
[1] = molecular target: Pantothenate synthetase (Mycobacterium tuberculosis (strain ATCC 25618 / H37Rv)) (UniProt P9WIL5); experiment: Coupled enzyme confirmation of inhibitors against recombinant Mtb PanC (AID 375; call rule not given here;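 further: 0% = full reaction with vehicle and 100% = no enzyme background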); conditions: coupled enzyme assay; at 10 µM, stronger effect = higher value
Chain of Pantothenate synthetase (Mycobacterium tuberculosis (strain ATCC 25618 / H37Rv)) (P9WIL5 whole entry, looked up): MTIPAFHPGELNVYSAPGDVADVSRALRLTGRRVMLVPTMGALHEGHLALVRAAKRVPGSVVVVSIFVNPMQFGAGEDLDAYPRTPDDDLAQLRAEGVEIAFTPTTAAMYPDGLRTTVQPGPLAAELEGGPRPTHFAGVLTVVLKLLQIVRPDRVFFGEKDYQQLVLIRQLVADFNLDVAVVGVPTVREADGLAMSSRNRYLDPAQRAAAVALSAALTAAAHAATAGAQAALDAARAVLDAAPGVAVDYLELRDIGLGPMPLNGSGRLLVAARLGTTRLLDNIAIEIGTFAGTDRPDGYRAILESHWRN

[2] = reduced viability of SK-BR-3 breast cancer cells – cell-based, 24 h, human, pilot screen (AID 572;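 active means viability at or below 10% of carrier control in both of two separate runs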;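 further: compound exposure lasted between 18 and 24 h rather than exactly 24 h; 100% = carrier-treated control wells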); conditions: SK-BR-3 viability, CellTiter-Glo luminescence, at 10 µM, stronger effect = lower value
[3] = HUVEC growth inhibition – cell-based, human, primary screen (AID 575;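 active means viability at or below 30% in both replicate assays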;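 further: 100% = median of untreated cell wells with 0.1% DMSO on each plate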); conditions: HUVEC proliferation, CellTiter-Glo luminescence, 72 h; at 10 µM; stronger effect = lower value
In short: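 material = primary HUVEC, no more than 12 passages | input = 1250 cells per well | controls = vehicle and MePR control wells | measured by = CTG luminescence | times = 72 h compound incubation | format = collagen-coated 384-well format | read-out = % viability vs DMSO wells | doses = single 10 µM dose, 0.1% DMSO, from 5x medium stock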

[4] = H69AR cell proliferation blockers – human, duplicate replicates, primary screen (AID 580); conditions: H69AR lung tumor cells viability, ATP luminescence, 72 h; at 10 µM; stronger effect = lower value;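 further: 100% = mean luminescence of untreated wells and 0% = no signal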
[5] = MRP1 drug-resistance reversers in H69AR cells – cell-based, doxorubicin co-treatment, pilot screen (AID 601;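 active means viability loss from added drug above about 55%, and viability with drug at most 40%, in both replicates, limit read from the data, passing the limit was not always enough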); conditions: CellTiter-Glo, 72 h, at 10 µM; for differential viability (reversal): stronger effect = higher value
[6] = yeast transport mutant growth inhibition pilot in 384-well plates, post-Golgi transport modulator project (AID 636; in the data active means inhibition above about 31%); conditions: absorbance 615 nm, about 18 h, stronger effect = higher value
[7] = growth suppression of yeast trafficking mutant, preliminary HTS, modulators of trafficking downstream of Golgi apparatus project, 1536-format plate, OD 615 nm (AID 637; in the data active means inhibition above about 30%); conditions: yeast transport mutant growth, absorbance 615 nm, 18 h; stronger effect = higher value
[8] = H69AR cells + 2 uM doxorubicin, measured here: viability with 2 uM doxorubicin, stronger effect = lower value
[9] = H69AR cells, compound alone cytotoxicity

Row | SMILES | inhibition [1] | viability [2] | viability [3] | viability [4] | differential viability (reversal) ([5]; H69AR cells + 2 uM doxorubicin) | viability [5, 8] | viability [5, 9] | inhibition [6] | inhibition [7]
1 | CCCNS(=O)(=O)c1ccc(OCC(=O)N2CCN(Cc3ccccc3)CC2)cc1 | 0% (inactive) | 111% (inactive) | 86.6% (inactive) | 88.6% (inactive) | 0.375% (inactive) | 88.2% | 88.6% | -5.07% (inactive) | 5.97% (inactive)
2 | O=c1[nH]c(=O)n(-c2cccc3ccccc23)c(O)c1C=NCCCn1ccnc1 | 0% (inactive) | 63% (inactive) | 101% (inactive) | 102% (inactive) | 10% (inactive) | 92% | 102% | -5.21% (inactive) | 1.27% (inactive)
3 | CN1[C@@H]2CC[C@H]1CC(OC(=O)C1C=Nc3ccccc31)C2 (some centres undefined) | 4% (inactive) | 86% (inactive) | 82.4% (inactive) | 83.3% (inactive) | -14.3% (inactive) | 97.7% | 83.3% | 3.25% (inactive) | 0.5% (inactive)
4 | CCCC(C)(COC(N)=O)COC(=O)NC(C)C (centres undefined) | 0% (inactive) | 88% (inactive) | 86.4% (inactive) | 100% (inactive) | -3.16% (inactive) | 103% | 100% | -1.69% (inactive) | 4.17% (inactive)
5 | c1ccc2c3c([nH]c2c1)CNCC3 | 0% (inactive) | 116% (inactive) | 77.7% (inactive) | 89.9% (inactive) | 9.92% (inactive) | 80% | 89.9% | -1.17% (inactive) | 0.5% (inactive)
6 | C[C@]12CCC(=O)C=C1CC[C@@H]1[C@@H]2CC[C@]2(C)C(=O)CC[C@@H]12 | 0% (inactive) | 79% (inactive) | 76.8% (inactive) | 85.3% (inactive) | -1.5% (inactive) | 86.8% | 85.3% | -3.38% (inactive) | -0.83% (inactive)
